Reference: publication PMC13386513 (Journal of medicinal chemistry, 2025)

Tests used:
[1] = test system: ATF4, CHOP, GADD34, TRB3 expression in SH-SY5Y cells; assay: qRT-PCR of ER stress-associated pro-apoptotic factors in p-tau-treated cells; format: cell-based, human; conditions: p-tau 0.5 μM plus ligand 5 μM, 24 h
[2] = test system: p-tau-treated SH-SY5Y cells; assay: Cell morphology by contrast microscopy; format: cell-based, human; conditions: p-tau 0.5 μM plus ligand 1 5 μM, 24 h
[3] = test system: Xbp1s, P58ipk, ATF4 expression in SH-SY5Y cells; assay: qRT-PCR of ER stress response induced by tunicamycin or thapsigargin; format: cell-based, human; conditions: 24 h
[4] = test system: SH-SY5Y cells; assay: Cytotoxicity of the ligands alone, cell viability; format: cell-based; conditions: 8 μM
[5] = test system: spliced Xbp1 mRNA, BiP, ERdj4 expression in SH-SY5Y cells; assay: qRT-PCR of ER stress markers and UPR mediators in p-tau-treated cells; format: cell-based, human; conditions: p-tau 0.5 μM plus ligand 5 μM, 24 h
[6] = test system: p-tau-treated SH-SY5Y cells; assay: Cytoprotective activity against p-tau, cell viability; format: cell-based, human; conditions: 0.5 μM p-tau overnight, compound 8 μM
Procedure, shortened: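 SH-SY5Y cells (passage 8–19; EMEM/F12, 10% FBS, 1% Pen-Strep) seeded 40,000/well in 24-well plates and grown overnight. Pretreated with test compound for 12 h, then exposed overnight to recombinant p-tau (E. coli BL21-expressed, heat-treated, TEV-cleaved). CCK-8 added for 2 h at 37 °C; OD read at 450 nm. Normalized to no-treatment mean; relative viability expressed against p-tau-only treatment.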

[7] = biological target: p-tau (Homo sapiens, UniProt P10636); assay: Transmission electron microscopy of p-tau; conditions: p-tau 10 μM, 24 h incubation, 37 °C, Tris pH 7.4
[8] = test system: TNFα, IL1β, IRF3 expression in SH-SY5Y cells; assay: qRT-PCR of pro-inflammatory factors in p-tau-treated cells; format: cell-based, human; conditions: p-tau 0.5 μM plus ligand 5 μM, 24 h
[9] = test system: heparanase; conditions: previous report; cited from earlier work

Sequence of p-tau (P10636 1-412 isoform P10636-7): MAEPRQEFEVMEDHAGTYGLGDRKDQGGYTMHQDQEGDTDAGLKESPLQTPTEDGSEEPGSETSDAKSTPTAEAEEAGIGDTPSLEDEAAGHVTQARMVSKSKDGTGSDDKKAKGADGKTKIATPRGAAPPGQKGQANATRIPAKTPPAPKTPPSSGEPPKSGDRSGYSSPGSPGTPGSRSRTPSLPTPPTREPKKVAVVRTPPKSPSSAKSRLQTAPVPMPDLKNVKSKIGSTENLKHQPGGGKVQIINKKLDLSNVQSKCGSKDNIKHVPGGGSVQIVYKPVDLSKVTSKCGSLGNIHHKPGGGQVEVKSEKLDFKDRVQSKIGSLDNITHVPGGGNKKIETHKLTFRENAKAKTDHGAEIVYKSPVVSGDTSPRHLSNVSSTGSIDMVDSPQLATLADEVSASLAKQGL

Compound | expression of ATF4, CHOP, GADD34 and TRB3 [1] | cell density and morphology [2] | Tg-induced ER stress response (Xbp1s, P58ipk, ATF4) ([3]; Tg 0.5 μM plus ligand 1 5 μM) | Tm-induced ER stress response (Xbp1s, P58ipk, ATF4) ([3]; Tm 5 μg/mL plus ligand 1 5 μM) | cytotoxicity of the compound alone [4] | expression of spliced Xbp1 mRNA, BiP and ERdj4 (p-tau-induced ER stress response/UPR) [5] | relative viability [6] | morphology of p-tau (TEM) [7] | p-tau-induced inflammatory response (IL1β, TNFα, IRF3 expression) [8] | heparanase inhibition [9]
COC(=O)[C@]12CCC(C)(C)C[C@H]1C1=CCC3[C@@]4(C)CC[C@H](O[C@@H]5O[C@H](COS(=O)(=O)O)[C@@H](O[C@@H]6O[C@H](C(=O)O)[C@@H](O[C@H]7O[C@H](COS(=O)(=O)O)[C@@H](O)[C@H](O)[C@H]7NS(=O)(=O)O)[C@H](O)[C@H]6O)[C@H](O)[C@H]5NS(=O)(=O)O)C(C)(C)C4CC[C@@]3(C)C1(C)CC2 (stereo partly drawn) [Compound 1, 3β-(2-N-Sulfo-2-deoxy-6-O-sulfo-α-D-glucopyranosyl-(1 → 4)-β-D-glucopyranosyluronate-(1 → 4)-2-N-sulfo-2-deoxy-6-O-sulfo-β-D-glucopyranosyloxy)-methyloleanolate] | significantly lowered | remarkably recovered cell density and morphology | failed to attenuate | failed to attenuate | did not exhibit cytotoxicity | strong protective effects | around 0.6 | reorganization of p-tau from an amorphous structure into more ordered clusters | able to protect cells | 
COC(=O)[C@]12CCC(C)(C)C[C@H]1C1=CCC3[C@@]4(C)CC[C@H](O)C(C)(C)C4CC[C@@]3(C)C1(C)CC2 (stereo partly drawn) [OAME, oleanolic acid methyl ester, reference compound] |  |  |  |  | did not exhibit cytotoxicity |  |  |  |  | 
CN1CCc2cccc3c2[C@H]1Cc1ccc(O)c(O)c1-3 [apomorphine, reference compound] |  |  |  |  |  |  | 0.7 | reorganization of p-tau from an amorphous structure into more ordered clusters |  | 
O=C(O)[C@H]1O[C@@H](O[C@H]2[C@H](O)[C@@H](NS(=O)(=O)O)[C@H](OCCNS(=O)(=O)O)O[C@@H]2COS(=O)(=O)O)[C@H](O)[C@@H](O)[C@@H]1O[C@H]1O[C@H](COS(=O)(=O)O)[C@@H](O)[C@H](O)[C@H]1NS(=O)(=O)O [Compound 2] | did not reduce |  |  |  | did not exhibit cytotoxicity | did not offer protection | 0.3 |  | did not offer protection | potent heparanase inhibitor
